The source made the active and inactive calls. The rule behind the calls is not given here.
Key:
Mus musculus [1] = experiment: Antinociceptive activity in Swiss mouse assessed as inhibition of acetic acid-induced writhing at 100 mg/kg, po administered 1 hr prior to acetic acid challenge measured for 30 mins; assay type: functional
Outline: (§1)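 Swiss mice (25–35 g, either sex), fasted overnight, given compound orally in 0.5% methylcellulose; controls received vehicle; groups of 8–10. Writhes, scored as complete extension of either hind limb, counted over 30 min after injection of the noxious agent. Percent inhibition derived from the difference in writhing between treated and control groups.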

Rattus norvegicus [2] = experiment: Antiinflammatory activity in Wistar rat assessed as inhibition of carrageenan-induced paw oedema at 100 mg/kg, po administered 1 hr prior to carrageenan challenge; assay type: functional
Outline: (§2)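 Wistar rats (250–300 g, either sex), fasted overnight, dosed by oral gavage with compound suspended in 0.5% methylcellulose; controls got vehicle. Groups of 8–10. 1 h later 0.1 mL 1% carrageenan injected subcutaneously into hind paw plantar surface; paw volume measured by plethysmometer immediately and 3 h later. Inhibition calculated from swelling difference versus controls (control = 100).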

Mus musculus [3] = experiment: Antinociceptive activity in Swiss mouse assessed as inhibition of acetic acid-induced writhing at 25 mg/kg, po administered 1 hr prior to acetic acid challenge measured for 30 mins; assay type: functional; outline: as §1
Mus musculus [4] = experiment: Antinociceptive activity in Swiss mouse assessed as inhibition of acetic acid-induced writhing at 50 mg/kg, po administered 1 hr prior to acetic acid challenge measured for 30 mins; assay type: functional; outline: as §1
Mus musculus [5] = experiment: Antinociceptive activity in Swiss mouse assessed as inhibition of acetic acid-induced writhing at 12.5 mg/kg, po administered 1 hr prior to acetic acid challenge measured for 30 mins; assay type: functional; outline: as §1
Mus musculus [6] = experiment: Antinociceptive activity in Swiss mouse assessed as inhibition of acetic acid-induced writhing at 6.25 mg/kg, po administered 1 hr prior to acetic acid challenge measured for 30 mins; assay type: functional; outline: as §1
Rattus norvegicus [7] = experiment: Antiinflammatory activity in Wistar rat assessed as inhibition of carrageenan-induced paw oedema at 50 mg/kg, po administered 1 hr prior to carrageenan challenge; assay type: functional; outline: as §2
Rattus norvegicus [8] = experiment: Antiinflammatory activity in Wistar rat assessed as inhibition of carrageenan-induced paw oedema at 25 mg/kg, po administered 1 hr prior to carrageenan challenge; assay type: functional; outline: as §2
Rattus norvegicus [9] = experiment: Antiinflammatory activity in Wistar rat assessed as inhibition of carrageenan-induced paw oedema at 12.5 mg/kg, po administered 1 hr prior to carrageenan challenge; assay type: functional; outline: as §2
Rattus norvegicus [10] = experiment: Antiinflammatory activity in Wistar rat assessed as inhibition of carrageenan-induced paw oedema at 6.25 mg/kg, po administered 1 hr prior to carrageenan challenge; assay type: functional; outline: as §2
Mus musculus [11] = experiment: Sedative activity in Swiss mouse assessed as inhibition of spontaneous locomotor activity at 100 mg/kg, po measured for 30 mins by open-field test; assay type: organism-based; design: dose 100 mg/kg, route oral; settings: in vivo, 0.5 h
Outline: (§3)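 Swiss mice (25-35 g, either sex), fasted overnight, given compound orally by gavage suspended in 0.5% methylcellulose; vehicle controls; groups of 8-10. Spontaneous locomotor activity recorded by videocamera with video-tracking as distance (m) travelled in 30 min; Student's t-test vs controls.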

Mus musculus [12] = experiment: Sedative activity in Swiss mouse assessed as inhibition of spontaneous locomotor activity at 50 mg/kg, po measured for 30 mins by open-field test; assay type: organism-based; design: dose 50 mg/kg, route oral; settings: in vivo, 0.5 h; outline: as §3
Mus musculus [13] = experiment: Sedative activity in Swiss mouse assessed as inhibition of spontaneous locomotor activity at 25 mg/kg, po measured for 30 mins by open-field test; assay type: organism-based; design: dose 25 mg/kg, route oral; settings: in vivo, 0.5 h; outline: as §3
Mus musculus [14] = experiment: Sedative activity in Swiss mouse assessed as inhibition of spontaneous locomotor activity at 12.5 mg/kg, po measured for 30 mins by open-field test; assay type: organism-based; design: dose 12.5 mg/kg, route oral; settings: in vivo, 0.5 h; outline: as §3
Rattus norvegicus [15] = experiment: Antiinflammatory activity in Wistar rat assessed as inhibition of carrageenan-induced paw oedema at 3.12 mg/kg, po administered 1 hr prior to carrageenan challenge; assay type: functional; outline: as §2
Rattus norvegicus [16] = experiment: Antiinflammatory activity in Wistar rat assessed as inhibition of carrageenan-induced paw oedema at 1.6 mg/kg, po administered 1 hr prior to carrageenan challenge; assay type: functional; outline: as §2
Rattus norvegicus [17] = experiment: Antiinflammatory activity in Wistar rat assessed as inhibition of carrageenan-induced paw oedema at 0.8 mg/kg, po administered 1 hr prior to carrageenan challenge; assay type: functional; outline: as §2
Rattus norvegicus [18] = experiment: Acute gastrolesivity in Wistar rat assessed as stomach lesions at 100 mg/kg, po measured after 5 hrs; assay type: toxicity, organism-based; design: dose 100 mg/kg, route oral; settings: in vivo
Outline: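 Wistar rats (250-300 g, either sex), fasted overnight, dosed by oral gavage in 0.5% methylcellulose (1 mL 100 g^-1); groups of 8-10. Stomachs excised 5 h post-dose, fixed with 2% formalin, opened along greater curvature, examined by stereomicroscope by blinded observer. Read-out: number of rats with gastric damage over number treated.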

[19] = Antiplatelet activity in guinea pig platelet rich plasma assessed as inhibition of ADP-induced aggregation by aggregometry; assay type: functional, cell-free; settings: Cavia porcellus
Outline: (§4)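 Guinea pig blood drawn by cardiac puncture into 3.8% citrate (1:9). PRP obtained by spinning at 180 g for 15 min, PPP at 2000 g for 10 min. PRP preincubated 5 min at 37 °C with compound or DMSO (≤0.5% final), then aggregation triggered by U46619, ADP or arachidonic acid. Born turbidimetry at 37 °C with stirring; percent inhibition versus control; tested within 3 h.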

[20] = Antiplatelet activity in guinea pig platelet rich plasma assessed as inhibition of arachidonic acid-induced aggregation by aggregometry; assay type: functional, cell-free; settings: Cavia porcellus; outline: as §4
[21] = Antiplatelet activity in guinea pig platelet rich plasma assessed as inhibition of U46619-induced aggregation by aggregometry; assay type: functional, cell-free; settings: Cavia porcellus; outline: as §4
J774 = experiment: Antiinflammatory activity in mouse J774 cells assessed as inhibition of LPS-induced NO production at 100 uM after 6 hrs by Griess assay; assay type: functional, cell-based
Outline: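 J774 murine macrophages grown in DMEM with 10% FBS and 2 mM glutamine at 37 °C, 5% CO2. Cells plated at 2.5 × 10⁵/mL, left to adhere overnight, and the medium refreshed. Compound added together with LPS. Supernatants taken after 6 h; nitrite measured with Griess reagent (10 min) as absorbance at 540 nm, with fresh medium as blank.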

| SMILES | inhibition in vivo at 100 mg/kg (Mus musculus [1]) [%] | inhibition in vivo at 100 mg/kg (Rattus norvegicus [2]) [%] | inhibition in vivo at 25 mg/kg (Mus musculus [3]) [%] | inhibition in vivo at 50 mg/kg (Mus musculus [4]) [%] | inhibition in vivo at 50 mg/kg (Rattus norvegicus [7]) [%] | inhibition in vivo at 25 mg/kg (Rattus norvegicus [8]) [%] | inhibition in vivo at 12.5 mg/kg (Rattus norvegicus [9]) [%] | Activity (Mus musculus [11]) | further results |
| --- | --- | --- | --- | --- | --- | --- | --- | --- | --- |
| CCN(CC)C(=O)c1c(NC(C)C)c2cccnc2n2c(CN3CCN(C)CC3)nnc12 | 0 | 13 | – | – | – | – | – | – | – |
| CCN1CCN(c2c(C(=O)N(CC)CC)c3nnc(C(C)C)n3c3ncccc23)CC1 | 100 | 31 | 72 | 74 | 35 | 36 | 31 | Toxic | inhibition in vivo at 12.5 mg/kg (Mus musculus [5]): 50%; inhibition in vivo at 6.25 mg/kg (Mus musculus [6]): 0%; inhibition in vivo at 6.25 mg/kg (Rattus norvegicus [10]): 8%; Activity (Mus musculus [12]): Toxic; Activity (Mus musculus [13]): Toxic; Activity (Mus musculus [14]): Toxic |
| CCNC(=O)c1c(NC(CC)CC)c2cccnc2n2c(C(C)C)nnc12 | 34 | 60 | 0 | 41 | 35 | 30 | 12 | – | – |
| CCN(CC)C(=O)c1c(NC(C)C)c2cccnc2n2c(CN3CCOCC3)nnc12 | 0 | 0 | – | – | – | – | – | – | – |
| CCc1nnc2c(C(=O)N(CC)CC)c(N3CCN(C)CC3)c3cccnc3n12 | 95 | 39 | 10 | 81 | 29 | 22 | – | Toxic | Activity (Mus musculus [12]): Toxic |
| CC(C)NC(=O)c1c(NC(C)C)c2cccnc2n2c(C(C)C)nnc12 | 0 | 34 | – | – | 33 | 9 | – | – | – |
| CCNC(=O)c1c(NC(C)C)c2cccnc2n2c(C(C)C)nnc12 | 66 | 80 | 15 | 64 | 72 | 57 | 54 | Toxic | inhibition in vivo at 6.25 mg/kg (Rattus norvegicus [10]): 40%; inhibition in vivo at 3.12 mg/kg (Rattus norvegicus [15]): 31%; inhibition in vivo at 1.6 mg/kg (Rattus norvegicus [16]): 31%; inhibition in vivo at 0.8 mg/kg (Rattus norvegicus [17]): 0%; Activity (Rattus norvegicus [18]): Non-toxic; IC50 [19]: 281 µM; IC50 [20]: 24 µM; IC50 [21]: 89 µM; inhibition (J774): inactive |
| CCN(CC)C(=O)c1c(NCC(C)C)c2cccnc2n2c(=O)cc(C)nc12 | 71 | 15 | 0 | 54 | – | – | – | – | – |

— ChEMBL document CHEMBL3352067, “1,8-Naphthyridines IX. Potent anti-inflammatory and/or analgesic activity of a new group of substituted 5-amino[1,2,4]triazolo[4,3-a][1,8]naphthyridine-6-carboxamides, of some their Mannich base derivatives and of one novel substituted …” (Eur J Med Chem, 2014)
